Reference: ChEMBL document CHEMBL1143180, “Imidazolyl benzimidazoles and imidazo[4,5-b]pyridines as potent p38alpha MAP kinase inhibitors with excellent in vivo antiinflammatory properties” (Bioorg Med Chem Lett, 2008)

Columns and labels:
[1] = system: Macrophage; test: Inhibition of LPS-stimulated TNFalpha production in mouse peritoneal macrophages; format: functional, cell-based
Method in brief: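 Murine peritoneal macrophages stimulated with LPS while exposed to test compound; TNFα release measured as functional read-out. Cell assay minimum significant ratio 2.8.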

[2] = target: Mitogen-activated protein kinase 14 (Mus musculus, UniProt P47811); test: Inhibition of mouse p38alpha in anisomycin-stimulated RAW 264.7 cells by ELISA; format: cell-based
Method in brief: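 Cell-based ELISA: RAW 264.7 cells pretreated with compound, then stimulated with anisomycin; p38α activity detected by antibody to phospho-MAPKAPK-2 (Thr334), a residue phosphorylated specifically by p38α. Minimum significant ratio 2.8.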

[3] = target: Mitogen-activated protein kinase 14 (Homo sapiens, UniProt Q16539); test: Inhibition of human recombinant p38alpha
[4] = Half life in rat at 10 mg/kg, po; format: ADME, organism-based; design: dose 10 mg/kg, route oral; details: in vivo
Method in brief: (§1)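 Rats dosed orally at 10 mg/kg; plasma exposure reported as AUC0-inf and terminal half-life.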

[5] = system: Mus musculus; test: Inhibition of LPS-stimulated TNFalpha production in po dosed BALB/c mouse; format: functional
[6] = AUC (0 to infinity) in rat at 10 mg/kg, po; format: ADME, organism-based; design: time infinity, dose 10 mg/kg, route oral; details: plasma; method in brief: as §1
[7] = system: Rattus norvegicus; test: Antiinflammatory activity against collagen-induced arthritis rat model assessed as inhibition of paw swelling administered orally twice daily for 14 days; format: functional
Method in brief: (§2)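 Rat collagen-induced arthritis, 14-day chronic model; activity scored by paw swelling and by histopathology (bone erosion, cartilage destruction); TMED50 derived from dose response.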

[8] = system: Rattus norvegicus; test: Antiinflammatory activity against collagen-induced arthritis rat model assessed as effect on histopathology scores administered orally twice daily for 14 days; format: functional; method in brief: as §2

Chain of Mitogen-activated protein kinase 14 (Mus musculus, UniProt P47811) (P47811 whole entry): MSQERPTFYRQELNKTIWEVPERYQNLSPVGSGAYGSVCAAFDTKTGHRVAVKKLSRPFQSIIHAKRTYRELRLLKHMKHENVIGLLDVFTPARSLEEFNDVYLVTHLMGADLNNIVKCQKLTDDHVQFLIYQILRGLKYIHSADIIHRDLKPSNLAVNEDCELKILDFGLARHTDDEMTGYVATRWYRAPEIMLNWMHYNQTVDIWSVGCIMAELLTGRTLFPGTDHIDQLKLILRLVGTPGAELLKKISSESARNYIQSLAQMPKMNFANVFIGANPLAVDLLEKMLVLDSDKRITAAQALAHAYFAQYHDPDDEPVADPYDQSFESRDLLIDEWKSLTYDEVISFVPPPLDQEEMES
Chain of Mitogen-activated protein kinase 14 (Homo sapiens, UniProt Q16539) (Q16539 whole entry): as the sequence (P47811 whole entry) above, with H48L, A263T counted along it

IC50 [1] [nM]	IC50 [2] [nM]	IC50 [3] [nM]	half-life [4] [h]	AUC(0-inf) [6] [µM·h]	Structure (SMILES)	TMED50 [5] [mg/kg]	TMED50 [7] [mg/kg]	TMED50 [8] [mg/kg]
338	–	11.2	–	–	Cc1nc2ccc(-c3[nH]c(-c4c(F)cccc4F)nc3-c3ccccc3)cc2n1CC(C)C	–	–	–
24.1	20.7	–	–	–	CC(C)(C)Cn1cnc2ccc(-c3[nH]c(C(C)(C)C)nc3-c3ccc(F)cc3F)nc21	–	–	–
46.5	59.7	8.8	–	–	Cc1nc(-c2ccc(F)cc2F)c(-c2ccc3nc(N)n(S(=O)(=O)C(C)C)c3c2)[nH]1	–	–	–
234	–	2490	–	–	CC(C)S(=O)(=O)n1c(N(C)Cc2ccccc2)nc2ccc(-c3[nH]c(-c4c(F)cccc4F)nc3-c3ccccc3)cc21	–	–	–
1330	–	131	–	–	Nc1nc2ccc(-c3[nH]c(-c4c(F)cccc4F)nc3-c3ccccc3)cc2[nH]1	–	–	–
10.3	45.7	–	5	5.5	CC(C)S(=O)(=O)n1c(N)nc2ccc(-c3[nH]c(-c4c(F)cccc4F)nc3-c3ccccc3)cc21	5.2	>30	>30
527	–	156	–	–	CCNc1nc2ccc(-c3[nH]c(-c4c(F)cccc4F)nc3-c3ccccc3)cc2n1S(=O)(=O)C(C)C	–	–	–
1.7	64.7	3.7	4	29.9	CC(C)Cn1cnc2ccc(-c3[nH]c(-c4c(Cl)cccc4Cl)nc3-c3ccccc3)nc21.CS(=O)(=O)O	<2.5	15	>30
1.3	35	2.5	–	–	CC(C)Cn1c(N)nc2ccc(-c3[nH]c(-c4c(F)cccc4F)nc3-c3ccccc3)nc21	–	–	–
47.5	78.3	9.9	–	–	CC(C)Cn1c(N)nc2ccc(-c3[nH]c(-c4c(F)cccc4F)nc3-c3ccccc3)cc21	–	–	–

More lines, now with the values behind:

Structure (SMILES)	IC50 [1] [nM]	IC50 [2] [nM]	IC50 [3] [nM]	half-life [4] [h]	AUC(0-inf) [6] [µM·h]	TMED50 [5] [mg/kg]	TMED50 [7] [mg/kg]	TMED50 [8] [mg/kg]
CC(C)S(=O)(=O)n1c(N)nc2ccc(-c3[nH]cnc3-c3ccccc3)cc21	31.8	195	–	–	–	–	–	–
CC(C)S(=O)(=O)n1c(N)nc2ccc(-c3nc(-c4c(Cl)cccc4Cl)[nH]c3-c3ccccc3)cc21	2.6	38.9	–	–	–	–	–	–
Cc1nc(-c2ccccc2)c(-c2ccc3nc(N)n(S(=O)(=O)C(C)C)c3c2)[nH]1	186	–	20.4	–	–	–	–	–
CC(C)S(=O)(=O)n1c(N)nc2ccc(-c3[nH]c(-c4c(Cl)cccc4C(F)(F)F)nc3-c3ccccc3)cc21	1.9	398	8.5	–	–	–	–	–
Cc1nc(-c2ccc(F)cc2)c(-c2ccc3nc(N)n(S(=O)(=O)C(C)C)c3c2)[nH]1	104	225	7.1	–	–	–	–	–
CC(C)S(=O)(=O)n1c(N)nc2ccc(-c3nc(-c4ccccc4C(F)(F)F)[nH]c3-c3ccccc3)cc21	33.1	284	26.1	–	–	–	–	–
CC(C)S(=O)(=O)n1c(N)nc2ccc(-c3[nH]c(-c4c(F)cccc4F)nc3-c3ccccc3)nc21	3.7	298	3.5	–	–	–	–	–
CC(C)S(=O)(=O)n1c(N)nc2ccc(-c3[nH]c(-c4c(F)cccc4Cl)nc3-c3ccccc3)cc21	11.2	74.5	14.5	–	–	–	–	–
Fc1cccc(F)c1-c1nc(-c2ccccc2)c(-c2ccc3nc[nH]c3c2)[nH]1	419	766	88.4	–	–	–	–	–
CC(C)Cn1cnc2ccc(-c3[nH]c(-c4c(F)cccc4F)nc3-c3ccccc3)nc21	26.7	69.7	4.5	–	–	–	–	–
CC(C)(C)Cn1c(N)nc2ccc(-c3[nH]c(-c4c(F)cccc4F)nc3-c3ccccc3)cc21	3.5	126	6	–	–	–	–	–
CC(C)S(=O)(=O)n1c(N)nc2ccc(-c3nc(-c4c(Cl)cccc4Cl)[nH]c3-c3ccc(F)cc3)cc21	5.3	27.5	6.7	–	–	–	–	–
CC(C)(C)Cn1c(N)nc2ccc(-c3[nH]c(-c4c(F)cccc4F)nc3-c3ccccc3)nc21	< 9	–	6.4	–	–	–	–	–
CC(C)S(=O)(=O)n1c(N)nc2ccc(-c3[nH]c(-c4ccc(Cl)cc4)nc3-c3ccccc3)cc21	71	376	34.7	–	–	–	–	–
CCNc1nc2ccc(-c3[nH]c(-c4c(F)cccc4F)nc3-c3ccccc3)cc2[nH]1	493	–	56.4	–	–	–	–	–
CC(C)S(=O)(=O)n1c(N)nc2ccc(-c3[nH]c(C(C)(C)C)nc3-c3ccc(F)cc3F)cc21	6.2	26.2	–	8	14.6	2.2	1.5	8.1
Nc1nc2ccc(-c3[nH]c(-c4c(F)cccc4F)nc3-c3ccccc3)cc2n1-c1ccccc1	–	–	158	–	–	–	–	–
CC(C)Cn1cnc2ccc(-c3[nH]c(-c4c(F)cccc4F)nc3-c3ccccc3)cc21	51.9	–	16.2	–	–	–	–	–
CC(C)S(=O)(=O)n1c(N)nc2ccc(-c3[nH]c(-c4ccncc4)nc3-c3ccccc3)cc21	14.1	62.3	6.1	–	–	–	–	–
